Source: PMC10195017 (Journal of Immunotherapy and Precision Oncology, 2023)
“Also recorded” adds a separate entry of the source. Read-outs that look alike come from different tables or passages of the source. One block for each molecule: values may come before it.

Columns and labels:
Aqueous solubility = type: physicochemical
Caco-2 = Caco-2 permeability; type: in vitro ADME; conditions: Caco-2 assay
P-gp = P-gp (Homo sapiens, UniProt P08183); assay: MDCK-MDR1 permeability; type: in vitro ADME
[1] = Octanol-water partition coefficient; type: physicochemical
pKa = type: physicochemical
[2] = Plasma pharmacokinetics in male C57BL/6J mice after a single dose; type: in vivo; conditions: non-tumor-bearing animals
circulating Tregs = assay: Circulating Treg frequencies in non-tumor-bearing rats; type: in vivo, Harlan Sprague Dawley rats; conditions: 30 mg/kg orally, daily, 15 days; female rats; vs vehicle
How it was run: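 Female Harlan Sprague Dawley rats, non-tumor-bearing, received the test compound at 30 mg/kg orally once daily for 15 days, with a vehicle group (n = 5 per cohort). Blood was drawn from the same animals on days −1, 3, 5, 7, 10 and 14. After red cell lysis, samples got viability dye, CD3/CD4/CD8/CD25 surface staining, fixation and permeabilization, and FoxP3 staining. Tregs (CD3+CD4+CD8α−FoxP3+) were counted as % of CD4+ cells and normalized to day −1 (100%). Unpaired t test per time point […].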

B16.F10 = assay: In vivo tumor growth, B16.F10 syngeneic tumor model; set-up: species or system C57BL/6J mice; conditions: combination with anti-PD-1
How it was run: (§1)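 Mice were 6-week-old male C57BL/6J, n = 10 per cohort. Tumor cells were trypsinized and spun 400g for 5 min, then put into the right hind flank: MC38 1 × 10^6 in 50:50 Cultrex:PBS, D4M.3A 1 × 10^6 in PBS, B16.F10 0.5 × 10^6 in HBSS. Test compound given once daily IP or by oral gavage from day 7 (B16.F10), 8 (MC38) or 9 (D4M.3A). Anti-PD-1, 200 μg IP ×3, every other day, 6 h after compound. Caliper volume = w² × l/2. Two-way ANOVA/Bonferroni on last treatment day.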

[3] = Plasma and tumor pharmacokinetics at steady-state in D4M.3A tumor-bearing mice; type: in vivo, C57BL/6J mice; conditions: 64 mg/kg/day oral, steady-state after 21 days
How it was run: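 Male C57BL/6J mice bearing D4M.3A tumors were pretreated for 21 days with the test compound (succinate salt) at 64 mg/kg orally. Plasma and tumor drug concentrations were then measured at steady state.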

tumor-infiltrating Tregs = assay: Flow cytometry of tumor-infiltrating Tregs in D4M.3A-injected mice; type: in vivo, C57BL/6J mice; conditions: combination therapy with anti-PD-1; D4M.3A tumors; mean ± SEM; pooled MPT-0118 and MPT-0308 (n = 16)
D4M.3A = assay: In vivo tumor growth, D4M.3A syngeneic tumor model; set-up: species or system C57BL/6J mice; conditions: for tumor growth, comparison of both salt forms: 32 mg/kg IP, QD, D4M.3A tumor-challenged mice, with and without anti-PD-1; for tumor growth, combination effect: combination with anti-PD-1, D4M.3A model; for tumor growth response: monotherapy, poorly immunogenic D4M.3A model, high doses of MPT-0118 or MPT-0308
How it was run: as §1

PDOTS = assay: Viability of patient-derived organotypic tumor spheroids; type: cell-based, human; conditions: 5 μM in combination with anti-PD-1, + αIFNγ 10 μg/mL
How it was run: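 Colorectal cancer and melanoma resection samples were made into organotypic spheroids that kept their native immune cells. These were embedded in collagen in a 3D microfluidic device and cultured 5–7 days in DMEM with the test compound (3–5 μM). Arms were ± pembrolizumab 250 μg/mL, each ± anti-human IFNγ 10 μg/mL. Viability was measured by Hoechst 33342/propidium iodide imaging (45 min, 37 °C, 5% CO2) as live cell area. Results were given as percent change versus untreated control.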

MC38 = assay: In vivo tumor growth, MC38 syngeneic tumor model; set-up: species or system C57BL/6J mice
How it was run: as §1

[4] = system: D4M.3A murine melanoma tumor spheroids; assay: Viability of cell-line-derived D4M.3A tumor spheroids; type: cell-based, mouse; conditions: doses up to 10 μM; day 4
How it was run: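 D4M.3A cell-line-derived tumor spheroids were embedded in collagen in a 3D microfluidic device (gel set 30 min, 37 °C). They were cultured in DMEM with the test compound at 0.3–10 μM for 4 days. Live/dead staining used Hoechst 33342/propidium iodide (45 min, 37 °C, 5% CO2), followed by fluorescence imaging and total raw cell area per dye. Live signal was expressed as percent change or log2 fold change relative to untreated control.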

MC38 MDOTS = assay: Viability of MC38 MDOTS; type: cell-based, mouse; conditions: day 6
How it was run: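 MC38-derived spheroids kept their resident immune cells. They were mixed with collagen, loaded into the central gel region of a 3D microfluidic device, and set for 30 min at 37 °C. They were then hydrated with DMEM containing test compound 3 μM ± anti-mouse IFNγ 10 μg/mL, or anti-IFNγ alone, for 6 days. Viability was read by Hoechst 33342/propidium iodide staining (45 min, 37 °C, 5% CO2) and fluorescence imaging of total cell area per dye. Live signal was expressed as percent or log2 fold change versus control.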

MALT1 [5] = target: T1, MALT1 (Mus musculus, UniProt Q2TBA3); assay: MALT1-cleaved CYLD-ct flow cytometry assay in murine CD4+ T cells; type: cell-based; conditions: for MALT1 inhibition: murine CD4+ T cells
T1 sequence (Q2TBA3 1-832): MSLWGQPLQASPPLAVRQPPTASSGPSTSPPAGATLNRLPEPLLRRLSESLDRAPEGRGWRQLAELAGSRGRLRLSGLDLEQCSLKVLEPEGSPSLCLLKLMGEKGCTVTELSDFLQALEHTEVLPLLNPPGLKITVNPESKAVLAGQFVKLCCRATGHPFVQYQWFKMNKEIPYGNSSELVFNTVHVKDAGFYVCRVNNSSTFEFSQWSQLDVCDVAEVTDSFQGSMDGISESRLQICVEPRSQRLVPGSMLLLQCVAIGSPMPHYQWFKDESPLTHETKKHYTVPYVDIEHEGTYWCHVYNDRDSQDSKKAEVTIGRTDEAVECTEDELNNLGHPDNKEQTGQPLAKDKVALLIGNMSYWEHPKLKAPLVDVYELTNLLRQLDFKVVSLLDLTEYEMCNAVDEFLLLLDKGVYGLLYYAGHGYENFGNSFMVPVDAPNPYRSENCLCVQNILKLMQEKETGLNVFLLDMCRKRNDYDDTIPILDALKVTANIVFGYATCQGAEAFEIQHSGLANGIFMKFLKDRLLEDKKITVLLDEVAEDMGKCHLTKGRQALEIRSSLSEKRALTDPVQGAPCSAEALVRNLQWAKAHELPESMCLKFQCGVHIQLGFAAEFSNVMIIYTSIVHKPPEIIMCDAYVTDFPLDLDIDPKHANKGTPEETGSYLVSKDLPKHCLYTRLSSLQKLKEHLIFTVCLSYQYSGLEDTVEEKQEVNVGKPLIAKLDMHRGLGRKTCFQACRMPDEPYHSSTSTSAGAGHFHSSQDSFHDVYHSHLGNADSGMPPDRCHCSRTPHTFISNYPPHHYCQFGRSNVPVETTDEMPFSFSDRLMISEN
How it was run: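 Murine CD4+ T cells were treated with a dose titration of the test compound or DMSO, then stimulated with PMA plus ionomycin. MALT1 activity was read by flow cytometry as the CYLD C-terminal cleavage product. Detection used the in-house neoepitope monoclonal 25F10, which recognizes both human and mouse cleaved CYLD. Median fluorescence intensity was compared with DMSO-treated cells. n = 3, mean ± SEM.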

Tregs [6] = conditions: mice; 8 mg/kg twice a day IP and 16 mg/kg every day IP; cited from earlier work
Tregs [7] = conditions: rats; efficacious treatment; cited from earlier work
MALT1 [8] = conditions: cited from earlier work
Tregs [9] = conditions: dogs; efficacious treatment; cited from earlier work

Sequence of P-gp (P08183 whole entry): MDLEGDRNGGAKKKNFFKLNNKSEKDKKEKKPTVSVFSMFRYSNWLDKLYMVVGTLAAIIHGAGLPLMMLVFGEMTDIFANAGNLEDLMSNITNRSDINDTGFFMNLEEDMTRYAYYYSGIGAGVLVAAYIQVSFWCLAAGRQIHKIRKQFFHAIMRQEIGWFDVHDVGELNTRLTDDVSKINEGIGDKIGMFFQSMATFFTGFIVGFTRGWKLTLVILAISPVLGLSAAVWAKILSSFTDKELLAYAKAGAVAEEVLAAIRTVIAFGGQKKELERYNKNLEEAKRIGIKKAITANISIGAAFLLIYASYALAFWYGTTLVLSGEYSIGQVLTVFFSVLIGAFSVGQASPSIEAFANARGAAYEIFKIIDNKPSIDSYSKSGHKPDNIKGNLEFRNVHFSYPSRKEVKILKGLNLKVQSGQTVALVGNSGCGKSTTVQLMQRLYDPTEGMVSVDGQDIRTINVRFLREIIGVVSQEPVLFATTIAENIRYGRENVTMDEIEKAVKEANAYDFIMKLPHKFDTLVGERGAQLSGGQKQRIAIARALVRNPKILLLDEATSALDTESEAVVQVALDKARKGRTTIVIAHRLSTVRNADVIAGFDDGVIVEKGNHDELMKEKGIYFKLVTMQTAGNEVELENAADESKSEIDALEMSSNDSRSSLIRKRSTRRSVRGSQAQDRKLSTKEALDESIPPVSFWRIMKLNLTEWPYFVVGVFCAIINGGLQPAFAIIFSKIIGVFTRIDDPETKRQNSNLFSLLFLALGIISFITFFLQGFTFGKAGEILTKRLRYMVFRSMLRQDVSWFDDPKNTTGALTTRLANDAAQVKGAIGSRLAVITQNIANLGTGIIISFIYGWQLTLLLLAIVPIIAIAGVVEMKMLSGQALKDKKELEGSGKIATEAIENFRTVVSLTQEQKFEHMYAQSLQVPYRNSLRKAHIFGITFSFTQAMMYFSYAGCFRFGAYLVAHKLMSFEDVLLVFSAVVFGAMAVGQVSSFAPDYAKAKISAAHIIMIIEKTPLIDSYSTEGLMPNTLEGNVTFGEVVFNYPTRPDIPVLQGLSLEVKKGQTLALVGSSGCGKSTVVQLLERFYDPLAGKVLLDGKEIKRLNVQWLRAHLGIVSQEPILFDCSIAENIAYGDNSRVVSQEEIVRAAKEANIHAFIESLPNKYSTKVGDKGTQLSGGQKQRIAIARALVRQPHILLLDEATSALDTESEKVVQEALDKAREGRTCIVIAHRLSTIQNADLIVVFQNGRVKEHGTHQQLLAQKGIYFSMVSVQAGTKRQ

- solubility (in words) (Aqueous solubility): apparent pH-dependent solubility
- mean apparent AB permeability coefficient (Caco-2): 13.73 ± 0.15 × 10^−6 cm/s
- P-gp substrate (P-gp): not a P-gp substrate
- logP [1]: 5.29
- pKa (pKa): 9.2
- Tmax [2]: ≤ 2 h
Compound: CN1CCC[C@H](CN2c3ccccc3Sc3ccccc32)C1 [(S)-mepazine]

- circulating Treg frequencies (circulating Tregs): No change; also recorded: no effect
- peak concentrations in mouse plasma [3]: ≤ 1.3 µM
- drug concentrations in tumor tissue ([3]; over the following 24 hours): 3000 to 10000 nM
Compound: CN1CCC[C@H](CN2c3ccccc3Sc3ccccc32)C1.O=C(O)CCC(=O)O [MPT-0118, (S)-mepazine succinate]
- tumor growth, combination effect (B16.F10): clear synergy
- frequency of IFNγ+ Tregs (percentage of total tumor-infiltrating Tregs) (tumor-infiltrating Tregs): 8.9 ± 1.01%
- tumor growth, comparison of both salt forms (D4M.3A): comparable effects on tumor growth
- tumor growth, combination effect (D4M.3A): clear synergy
- tumor growth response (D4M.3A): consistently responded
- effects on PDOTS with anti-IFNγ neutralizing antibody (PDOTS): reversed

- MALT1 inhibition (MALT1 [5]; 3 μM): roughly 75%
- MALT1 inhibition (MALT1 [5]; 10 μM): ~95%
- IC50 (MALT1 [5]; read-out: IC50 (MALT1-cleaved CYLD-ct), murine splenic CD4+ T cells stimulated with PMA/ionomycin): 1130 nM
Compound: CN1CCC[C@H](CN2c3ccccc3Sc3ccccc32)C1.Cl [MPT-0308, (S)-mepazine hydrochloride]
- tumor growth, combination effect (MC38; high dose in combination with anti-PD-1, MC38 model): additive effect
- tumor growth (MC38; monotherapy, immunogenic MC38 model): significant inhibition of tumor growth
- viability of tumor spheroids lacking immune cells and tumor stroma [4]: not affected
- tumor growth, combination effect (B16.F10): clear synergy
- antitumor activity in MDOTS with anti-IFNγ neutralizing antibody (MC38 MDOTS; 3 μM + anti-mouse IFNγ 10 μg/mL): reversed
- antitumor activity in MDOTS (MC38 MDOTS; 3 μM): active
- frequency of IFNγ+ Tregs (percentage of total tumor-infiltrating Tregs) (tumor-infiltrating Tregs): 8.9 ± 1.01%
- tumor growth, comparison of both salt forms (D4M.3A): comparable effects on tumor growth
- tumor growth, combination effect (D4M.3A): clear synergy
- tumor growth response (D4M.3A): consistently responded

Compound: CN1CCCC(CN2c3ccccc3Sc3ccccc32)C1 (racemic) [mepazine racemate, mepazine]
- Treg frequencies in peripheral blood (Tregs [6]): no effect

Compound: CO[C@@H](C)c1c(NC(=O)Nc2ccnc(C(F)(F)F)c2)cnc2cc(Cl)nn12 [MLT-943]
- Treg numbers (Tregs [7]): rapid reduction of Tregs
- pathology developing after Treg reduction (Tregs [7]): reversible immune dysregulation, polyendocrinopathy, enteropathy, X-linked (IPEX)-like pathology
- IC50 (MALT1 [8]): < 10 nM
- Treg numbers (Tregs [9]): rapid reduction of Tregs
